Test results taken from ChEMBL document CHEMBL1123918, “Thromboxane synthetase inhibitors and antihypertensive agents. 4. N-[(1H-imidazol-1-yl)alkyl] derivatives of quinazoline-2,4(1H,3H)-diones, quinazolin-4(3H)-ones, and 1,2,3-benzotriazin-4(3H)-ones” (J Med Chem, 1987).
Activity calls are given as the source filed them.

Experiments:
[1] = biological target: T1, Thromboxane-A synthase (Rattus norvegicus) (UniProt P49430); assay: Tested for antihypertensive activity in spontaneously hypertensive rats at 100 mg/kg peroral dosage for 2 days; A means active; format: functional, organism-based; design: dose 100 mg/kg
T1 sequence (whole entry): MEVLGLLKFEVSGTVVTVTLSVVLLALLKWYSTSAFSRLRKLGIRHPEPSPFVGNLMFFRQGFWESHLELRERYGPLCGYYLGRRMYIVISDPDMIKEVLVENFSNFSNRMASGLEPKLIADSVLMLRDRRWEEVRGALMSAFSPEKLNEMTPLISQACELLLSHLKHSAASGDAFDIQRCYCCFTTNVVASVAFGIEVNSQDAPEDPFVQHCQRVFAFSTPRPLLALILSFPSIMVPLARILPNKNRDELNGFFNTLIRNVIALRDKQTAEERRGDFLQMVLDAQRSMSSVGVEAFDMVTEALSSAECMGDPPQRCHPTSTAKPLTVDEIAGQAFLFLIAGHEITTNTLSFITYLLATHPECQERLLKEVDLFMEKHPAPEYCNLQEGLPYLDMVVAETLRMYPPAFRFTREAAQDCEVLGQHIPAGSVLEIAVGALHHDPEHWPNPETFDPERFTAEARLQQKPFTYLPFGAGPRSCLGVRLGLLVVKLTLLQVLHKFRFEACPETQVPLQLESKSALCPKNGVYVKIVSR
How it was run: (§1)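 Male 16-week-old Okamoto SHR (mean arterial pressure about 170 mmHg) gavaged with compound suspended in 2% preboiled starch (50 mg/mL) at 100 mg/kg or less, with 0.9% NaCl load 25 mL/kg; identical second dose without saline 24 h later. Mean arterial pressure measured 28 h after first dose; one to three rats per compound.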

Thromboxane-A synthase = biological target: T2, Thromboxane-A synthase (Rattus norvegicus, UniProt P49430); assay: Tested for inhibition of thromboxane synthetase from spontaneously hypertensive rats
T2 sequence (P49430 whole entry): T1 sequence (whole entry)
How it was run: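 Washed SHR platelets in oxygenated Krebs phosphate buffer pH 7.4 (4.5-6.0 X 10^4 platelets/µL) incubated with vehicle or drug 10 min at 37 °C; stopped with ice and citric acid. TXB2 measured by direct RIA. Percent inhibition is relative to vehicle controls after background subtraction. IC50 is read from a plot of inhibition vs log concentration.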

[2] = biological target: T1, Thromboxane-A synthase (Rattus norvegicus); assay: Tested for antihypertensive activity in spontaneously hypertensive rats at 100 mg/kg peroral dosage for 2 days; I is inactive; format: functional, organism-based; design: dose 100 mg/kg; how it was run: as §1

Structure (SMILES)	Activity [1]	IC50 (Thromboxane-A synthase)	Activity [2]
O=c1[nH]c2c(Cl)cccc2c(=O)n1CCCCCCn1ccnc1	Active		
CC(CCn1c(=O)[nH]c2ccccc2c1=O)n1ccnc1 (configuration not stated)	Active	700 nM	
O=c1c2ccccc2nnn1CCCCCn1ccnc1			inactive
O=c1c2ccc(Cl)cc2nnn1CCCCn1ccnc1	Active		
O=c1c2cc(Cl)ccc2nnn1CCCCCn1ccnc1	Active		
CC(Cn1ccnc1)Cn1nnc2ccc(Br)cc2c1=O (configuration not stated)		1700 nM	inactive
CC(CCn1c(=O)[nH]c2ccc(Cl)cc2c1=O)n1ccnc1 (configuration not stated)	Active	150 nM	
O=c1[nH]c2ccc(Cl)cc2c(=O)n1CCCCn1ccnc1 [listing 1 of 3 here]		7 nM	
Nc1ccc(Cl)cc1C(=O)NCCCCCn1ccnc1	Active		
O=c1c2cc(Cl)ccc2nnn1CCCn1ccnc1			inactive
CC(CCNC(=O)c1cc(Cl)ccc1N)n1ccnc1 (configuration not stated)	Active	500 nM	
O=c1[nH]c2cc(Cl)ccc2c(=O)n1CCCCn1ccnc1	Active	9 nM	
CC(Cn1ccnc1)Cn1nnc2ccc(Cl)cc2c1=O (configuration not stated)		900 nM	inactive
O=c1[nH]c2c(Cl)cccc2c(=O)n1CCCCCn1ccnc1	Active	40 nM	
Nc1ccc(Cl)cc1C(=O)NCCCCCCCn1ccnc1			inactive
O=c1[nH]c2ccccc2c(=O)n1CCCCCn1ccnc1	Active	350 nM	
O=c1[nH]c2c(C(F)(F)F)cccc2c(=O)n1CCCCCCn1ccnc1	Active		
O=c1c2ccc(Cl)cc2ncn1CCCCn1ccnc1			inactive
Cc1ccc2nnn(CCCCn3ccnc3)c(=O)c2c1	Active	60 nM	
Nc1ccc(Cl)cc1C(=O)NCCCn1ccnc1	Active		
CC(Cn1ccnc1)Cn1c(=O)[nH]c2ccc(Cl)cc2c1=O (configuration not stated) [listing 1 of 3 here]		8 nM	
CC(Cn1ccnc1)Cn1c(=O)[nH]c2c(C(F)(F)F)cccc2c1=O (configuration not stated)	Active	400 nM	
O=c1c2ccccc2ncn1CCCn1ccnc1			inactive

Structure (SMILES)	Activity [1]	IC50 (Thromboxane-A synthase)	Activity [2]
O=c1[nH]c2cc(Cl)ccc2c(=O)n1CCCCCn1ccnc1	Active	820 nM	
O=c1[nH]c2ccc(Br)cc2c(=O)n1CCCCn1ccnc1	Active	800 nM	
Nc1ccc(Br)cc1C(=O)NCCCCn1ccnc1	Active		
CC(Cn1ccnc1)Cn1c(=O)[nH]c2ccc(Cl)cc2c1=O (configuration not stated) [listing 2 of 3 here]			inactive
Cc1ccc2[nH]c(=O)n(CCCCCn3ccnc3)c(=O)c2c1	Active	30 nM	
O=c1[nH]c2cc(Cl)ccc2c(=O)n1CCCn1ccnc1		180 nM	inactive
O=c1[nH]c2ccccc2c(=O)n1CCCn1ccnc1		600 nM	inactive
O=c1c2cc(Cl)ccc2nnn1CCCCCCCCn1ccnc1	Active		
Cc1ccc2[nH]c(=O)n(CC(C)Cn3ccnc3)c(=O)c2c1 (configuration not stated)		3 nM	inactive
Cc1ccc2[nH]c(=O)n(CCCCn3ccnc3)c(=O)c2c1	Active	50 nM	
CC(CNC(=O)c1cc(Cl)ccc1N)Cn1ccnc1 (configuration not stated)	Active	90 nM	
O=c1[nH]c2ccc(Cl)cc2c(=O)n1CCCCCCCCCCn1ccnc1		7 nM	inactive
CC(Cn1ccnc1)Cn1cnc2ccc(Cl)cc2c1=O (configuration not stated)		90 nM	inactive
O=c1c2cc(Cl)ccc2ncn1CCCCCCn1ccnc1	Active		
CC(CNC(=O)c1cc(Br)ccc1N)Cn1ccnc1 (configuration not stated)		290 nM	inactive
O=c1[nH]c2ccc(Cl)cc2c(=O)n1CCCn1ccnc1			inactive
Cc1ccc2[nH]c(=O)n(CCCn3ccnc3)c(=O)c2c1		20 nM	inactive
O=c1c2cc(Cl)ccc2ncn1CCCCn1ccnc1	Active	500 nM	
Nc1ccccc1C(=O)NCCCn1ccnc1			inactive
Cc1nc2ccc(Cl)cc2c(=O)n1CCCCn1ccnc1	Active		
CC(CCn1c(=O)[nH]c2c(Cl)cccc2c1=O)n1ccnc1 (configuration not stated)	Active	1000 nM	
Nc1cc(Cl)ccc1C(=O)NCCCCn1ccnc1	Active		
O=c1c2ccccc2ncn1CCCCn1ccnc1	Active		

Structure (SMILES)	Activity [1]	IC50 (Thromboxane-A synthase)	Activity [2]
O=c1[nH]c2ccc(Cl)cc2c(=O)n1CCCCCCn1ccnc1	Active	4 nM	
CC(Cn1ccnc1)Cn1c(=O)[nH]c2ccccc2c1=O (configuration not stated)	Active	30 nM	
Cc1ccc(N)c(C(=O)NCC(C)Cn2ccnc2)c1 (configuration not stated)		1300 nM	inactive
CC(Cn1ccnc1)Cn1c(=O)[nH]c2c(Cl)cccc2c1=O (configuration not stated)		10 nM	inactive
O=c1[nH]c2ccccc2c(=O)n1CCCCCCn1ccnc1	Active	40 nM	
CC(CCn1c(=O)[nH]c2cc(Cl)ccc2c1=O)n1ccnc1 (configuration not stated)			inactive
O=c1c2ccc(Cl)cc2nnn1CCCCCn1ccnc1	Active		
Cc1ccc2ncn(CCCCn3ccnc3)c(=O)c2c1	Active	350 nM	
CC(CCn1cnc2ccc(Cl)cc2c1=O)n1ccnc1 (configuration not stated)	Active	8000 nM	
Nc1cc(Cl)ccc1C(=O)NCCCCCn1ccnc1			inactive
O=c1[nH]c2ccc(Cl)cc2c(=O)n1CCCCCn1ccnc1	Active	12 nM	
Nc1c(Cl)cccc1C(=O)NCCCCCn1ccnc1			inactive
O=c1c2cc(Br)ccc2nnn1CCCCn1ccnc1	Active		
CC(Cn1ccnc1)Cn1cnc2ccccc2c1=O (configuration not stated)	Active		
Nc1ccccc1C(=O)NCCCCn1ccnc1			inactive
O=c1[nH]c2ccc(Br)cc2c(=O)n1CCCn1ccnc1		100 nM	inactive
O=c1c2cc(Cl)ccc2nnn1CCCCCCn1ccnc1	Active		
CC(Cn1ccnc1)Cn1c(=O)[nH]c2cc(Cl)ccc2c1=O (configuration not stated) [listing 1 of 2 here]		3 nM	
Nc1ccc(Cl)cc1C(=O)NCCCCCCCCn1ccnc1	Active		
CC(Cn1ccnc1)Cn1c(=O)[nH]c2ccc(Cl)cc2c1=O (configuration not stated) [listing 3 of 3 here]		10 nM	
O=c1[nH]c2ccc(Cl)cc2c(=O)n1CCCCn1ccnc1 [listing 2 of 3 here]		2 nM	
O=c1c2ccccc2nnn1CCCCCCn1ccnc1	Active	50 nM	
Cc1ccc2[nH]c(=O)n(CCC(C)n3ccnc3)c(=O)c2c1 (configuration not stated)	Active	70 nM	

Structure (SMILES)	Activity [1]	IC50 (Thromboxane-A synthase)	Activity [2]
O=c1c2ccccc2nnn1CCCCn1ccnc1	Active		
Cc1ccc(N)c(C(=O)NCCC(C)n2ccnc2)c1 (configuration not stated)	Active	170 nM	
O=c1[nH]c2ccc(Cl)cc2c(=O)n1CCCCCCCCn1ccnc1			inactive
O=c1c2ccccc2nnn1CCCn1ccnc1	Active	1500 nM	
O=c1[nH]c2c(C(F)(F)F)cccc2c(=O)n1CCCCn1ccnc1	Active	50 nM	
CCc1nc2ccc(Cl)cc2c(=O)n1CCCCn1ccnc1	Active		
O=c1[nH]c2ccccc2c(=O)n1CCCCn1ccnc1	Active		
CC(CNC(=O)c1ccc(Cl)cc1N)Cn1ccnc1 (configuration not stated)	Active		
O=c1[nH]c2c(C(F)(F)F)cccc2c(=O)n1CCCCCn1ccnc1	Active	10 nM	
O=c1[nH]c2c(Cl)cccc2c(=O)n1CCCCn1ccnc1	Active	30 nM	
Cc1ccc(N)c(C(=O)NCCCCn2ccnc2)c1		340 nM	inactive
O=c1c2cc(Cl)ccc2nnn1CCCCn1ccnc1	Active	240 nM	
Nc1ccc(Cl)cc1C(=O)NCCCCn1ccnc1			inactive
O=c1[nH]c2ccc(Cl)cc2c(=O)n1CCCCn1ccnc1 [listing 3 of 3 here]	Active		
O=c1c2cc(Cl)ccc2ncn1CCCCCn1ccnc1			inactive
O=c1c2cc(Cl)ccc2ncn1CCCCCCCCn1ccnc1	Active	40 nM	
Nc1ccc(Cl)cc1C(=O)NCCCCCCn1ccnc1	Active		
O=c1c2ccccc2ncn1CCCCCCn1ccnc1	Active		
O=c1[nH]c2ccc(Cl)cc2c(=O)n1CCCCCCCn1ccnc1	Active	2 nM	
CC(Cn1ccnc1)Cn1c(=O)[nH]c2cc(Cl)ccc2c1=O (configuration not stated) [listing 2 of 2 here]	Active		
O=c1[nH]c2cc(Cl)ccc2c(=O)n1CCCCCCn1ccnc1	Active	200 nM	
O=c1c2ccccc2ncn1CCCCCn1ccnc1	Active		
Cc1ccc2nnn(CCCCCn3ccnc3)c(=O)c2c1	Active		
